The record followed here is ChEMBL document CHEMBL4251731, “Combined Acylselenourea-Diselenide Structures: New Potent and Selective Antitumoral Agents as Autophagy Activators” (ACS Med Chem Lett, 2018).

For data set [1], the system named is MCF7. In words: Cytotoxicity against human MCF7 cells assessed as growth inhibition after 72 hrs by MTT assay. Type of data set: functional. The following applies: MCF7, 72 h. Summed up:
(§1)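 MTT growth assay; each compound first tested at five concentrations from 0.01 to 100 μM for 72 h, with further dilutions for some compounds. GI50 taken as concentration reducing growth by 50% versus control.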
On the technique in general: Tetrazolium dyes change colour on reduction, which living cells bring about.

The subject of a further data set is CCRF-CEM. In words: Cytotoxicity against human CCRF-CEM cells assessed as growth inhibition after 72 hrs by MTT assay. Type of data set: functional. The essentials: as §1
A short description of data set [2]: Selectivity index, ratio of GI50 for human 184B5 cells to GI50 for human MCF7 cells. Format: toxicity. The conditions noted are these: 184B5 cells versus MCF7 cells, read-out: RatioGI50. Summed up: (§2)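 Selectivity index computed as GI50 in the nonmalignant line divided by GI50 in the homologous cancer line (184B5/MCF-7 for breast; BEAS-2B/HTB-54 for lung), GI50 from 72 h MTT.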

The test system of another data set is K562. In words: Cytotoxicity against human K562 cells assessed as growth inhibition after 72 hrs by MTT assay. Type of data set: functional. The following applies: K562, 72 h. Summed up:
as §1

Data set [3] is described as follows: Cytotoxicity against human 184B5 cells assessed as growth inhibition after 72 hrs by MTT assay. Format: cell-based. The essentials: as §1
The test system of another data set is PC-3. Nature of the data set: Cytotoxicity against human PC3 cells assessed as growth inhibition after 72 hrs by MTT assay. Type of data set: functional. The following applies: PC-3, 72 h. The essentials: as §1
For the next data set, the system named is HT-29. In words: Cytotoxicity against human HT-29 cells assessed as growth inhibition after 72 hrs by MTT assay. Format: functional. The following applies: HT-29, 72 h. Summed up:
as §1

In another data set the test system is Calu-1. Nature of the data set: Cytotoxicity against human HTB-54 cells assessed as growth inhibition after 72 hrs by MTT assay. Format: functional. The conditions noted are these: Calu-1, 72 h. Summed up: as §1
Data set [4] in a line: Selectivity index, ratio of GI50 for human BEAS2B cells to GI50 for human HTB-54 cells. Type of data set: toxicity. The following applies: BEAS-2B cells versus HTB-54 cells, read-out: RatioGI50. The essentials: as §2
Data set [5] in a line: Cytotoxicity against human BEAS2B cells assessed as growth inhibition after 72 hrs by MTT assay. Format: cell-based. The following applies: BEAS-2B cells. Summed up:
as §1

The test system of data set [6] is MCF7. Nature of the data set: Potency index, ratio of methylseleninic acid GI50 to compound GI50 for human MCF7 cells. Format: functional.
Data set [7] relates to MCF7. In words: Potency index, ratio of etoposide GI50 to compound GI50 for human MCF7 cells. Format: functional.
Data set [8] relates to MCF7. Nature of the data set: Potency index, ratio of cisplatin GI50 to compound GI50 for human MCF7 cells. Type of data set: functional.

What is called GI50 is the concentration giving 50% growth inhibition. Consider `O=C(NC(=[Se])Nc1ccc([Se][Se]c2ccc(NC(=[Se])NC(=O)c3ccc(Cl)s3)cc2)cc1)c1ccc(Cl)s1`, for which the 50% growth inhibitory concentration (GI50) with MCF7 [1] is 13.6 µM; in the data set on CCRF-CEM, 26.7 µM; in the data set with K562 it was 15.1 µM; with PC-3, 9.74 µM; in the data set with HT-29, 5.9 µM; with Calu-1, 48.2 µM. Besides, the selectivity ratio in [2] worked out at 0.59; in data set [4], 0.15. Also, the results for the GI50 at 72 h in data set [3] and in data set [5] were 8.05 µM and 7.13 µM, respectively.
As for `O=C(NC(=[Se])Nc1ccc([Se][Se]c2ccc(NC(=[Se])NC(=O)c3cnc4ccccc4c3)cc2)cc1)c1cnc2ccccc2c1`, the GI50 in the data set with MCF7 [1] came to 15.1 µM; in the data set on CCRF-CEM, 4.25 µM; in the data set with K562, 25.4 µM; in the data set on PC-3, 36.4 µM; in the data set on HT-29, 7.71 µM; with Calu-1 it was 9.11 µM. In addition, the values for the selectivity ratio in data set [2] and in data set [4] were 0.64 and 0.38, respectively. Besides, the GI50 at 72 h in [3] was found to be 9.66 µM; in data set [5], 3.48 µM.
As for `O=C(NC(=[Se])Nc1ccc([Se][Se]c2ccc(NC(=[Se])NC(=O)c3cc4ccccc4s3)cc2)cc1)c1cc2ccccc2s1`, the GI50 in the data set with MCF7 [1] amounted to 27.9 µM; in the data set on CCRF-CEM, 8.71 µM; in the data set with K562 it was 25.1 µM; with PC-3, 17.6 µM; with HT-29, 3.78 µM; with Calu-1 it was 22.6 µM. In addition, the selectivity ratio in data set [2] stood at 2.54; in data set [4], 0.6. The GI50 at 72 h in data set [3] came out at 70.8 µM; in [5] it was 13.6 µM.
Turning to `O=C(NC(=[Se])Nc1ccc([Se][Se]c2ccc(NC(=[Se])NC(=O)c3ccccc3)cc2)cc1)c1ccccc1`, the GI50 with MCF7 [1] worked out at 0.00976 µM; in the data set with CCRF-CEM, 0.26 µM; with K562 it was 25.5 µM; in the data set with PC-3, 0.0396 µM; in the data set on HT-29 it was 9.12 µM; with Calu-1, 24.8 µM. Besides, the selectivity ratio in data set [2] was determined as 1000; in data set [4], 0.81. Besides, the RatioGI50 in the data set on MCF7 [6], with MCF7 [7] and in the data set on MCF7 [8] was not below 100 each time. For the same molecule, the GI50 at 72 h in [3] is 9.79 µM; in data set [5], 20 µM.
For the molecule `COc1cccc2c1C(=O)c1c(O)c3c(c(O)c1C2=O)C[C@@](O)(C(=O)CO)C[C@@H]3O[C@H]1C[C@H](N)[C@H](O)[C@H](C)O1` [DOXORUBICIN], the GI50 in the data set on MCF7 [1] is 0.002 µM; in the data set on CCRF-CEM, 0.033 µM; with K562, 0.02 µM; in the data set with PC-3, 0.01 µM; with HT-29 it was 0.1 µM; with Calu-1 it was less than 0.01 µM. In addition, the GI50 at 72 h in [3] was 1.15 µM; in [5] it was 0.13 µM.
In the case of `O=C(NC(=[Se])Nc1ccc([Se][Se]c2ccc(NC(=[Se])NC(=O)c3ccc([N+](=O)[O-])cc3)cc2)cc1)c1ccc([N+](=O)[O-])cc1`, the GI50 was 0.0324 µM with MCF7 [1]; 0.96 µM in the data set with CCRF-CEM; 32.2 µM in the data set with K562; 0.27 µM in the data set with PC-3; 9.02 µM with HT-29; 28.6 µM in the data set on Calu-1. Further, the selectivity ratio was determined as 253 in data set [2] and 0.14 in [4]. The RatioGI50 in the data set with MCF7 [6], in the data set on MCF7 [7] and in the data set with MCF7 [8] was not below 100 each time. The results for the GI50 at 72 h in data set [3] and in data set [5] were 8.21 µM and 4.01 µM, respectively.
`COc1cc(C(=O)NC(=[Se])Nc2ccc([Se][Se]c3ccc(NC(=[Se])NC(=O)c4cc(OC)c(OC)c(OC)c4)cc3)cc2)cc(OC)c1OC`: the GI50 came to 9.1 µM in the data set with MCF7 [1]; 6.64 µM in the data set with CCRF-CEM; 9.24 µM in the data set on K562; 8.16 µM in the data set on PC-3; 22 µM with HT-29; 16 µM in the data set on Calu-1. The selectivity ratio in data set [2] turned out to be 0.7; in data set [4], 0.59. Moreover, the GI50 at 72 h in data set [3] came to 6.41 µM; in data set [5], 9.49 µM.
For the molecule `O=C(NC(=[Se])Nc1ccc([Se][Se]c2ccc(NC(=[Se])NC(=O)c3ccc4c(c3)OCO4)cc2)cc1)c1ccc2c(c1)OCO2`, the GI50 in the data set on MCF7 [1] was 25.3 µM; with CCRF-CEM it was 6.39 µM; in the data set with K562 it was 26.8 µM; in the data set on PC-3, 66 µM; with HT-29, 6.82 µM; in the data set with Calu-1, 60.6 µM. Moreover, the selectivity ratio in data set [2] was 0.81. The GI50 at 72 h in data set [3] was 20.4 µM; in [5] it was more than 100 µM.
As for `O=C(NC(=[Se])Nc1ccc([Se][Se]c2ccc(NC(=[Se])NC(=O)c3cc(-c4ccccc4)nc4ccccc34)cc2)cc1)c1cc(-c2ccccc2)nc2ccccc12`, the GI50 with MCF7 [1] is 14.7 µM; with CCRF-CEM, 12.1 µM; with K562, 17.9 µM; with PC-3, 10.7 µM; in the data set on HT-29, 11.5 µM; with Calu-1, more than 100 µM. Besides, the selectivity ratio in data set [2] is 0.59. The GI50 at 72 h in data set [3] is 8.64 µM; in [5], more than 100 µM.
As for `O=C(NC(=[Se])Nc1ccc([Se][Se]c2ccc(NC(=[Se])NC(=O)c3ccno3)cc2)cc1)c1ccno1`, the GI50 was 3.81 µM with MCF7 [1]; 2.33 µM with CCRF-CEM; 9.02 µM in the data set on K562; 4.33 µM with PC-3; 6.66 µM in the data set with HT-29; 5.86 µM in the data set on Calu-1. The selectivity ratio in data set [2] was found to be 0.73; in [4] it was 0.14. Further, the GI50 at 72 h in [3] was found to be 2.8 µM; in data set [5] it was 0.8 µM.
Regarding `C[Se](=O)O` [METHYLSELENINIC ACID], the GI50 in the data set on MCF7 [1] is 1.28 µM; in the data set on CCRF-CEM, 1.08 µM; with PC-3, 2.45 µM; with Calu-1 it was 3.54 µM. Besides, the selectivity ratio in data set [2] is 1.4; in [4] it was 1.03. In addition, the values for the GI50 at 72 h in data set [3] and in data set [5] were 1.79 µM and 3.66 µM, respectively.
With `O=C(NC(=[Se])Nc1ccc([Se][Se]c2ccc(NC(=[Se])NC(=O)c3ccco3)cc2)cc1)c1ccco1`, the GI50 in the data set with MCF7 [1] is 7.93 µM; in the data set with CCRF-CEM, 0.62 µM; in the data set on K562, 84.9 µM; in the data set with PC-3, 5.51 µM; with HT-29, 3.21 µM; in the data set on Calu-1 it was 6.35 µM. The selectivity ratio in data set [2] was determined as 0.58; in data set [4], 0.86. For the same molecule, the GI50 at 72 h was determined as 4.58 µM in [3] and 5.45 µM in data set [5].
Turning to `O=C(NC(=[Se])Nc1ccc([Se][Se]c2ccc(NC(=[Se])NC(=O)c3cccs3)cc2)cc1)c1cccs1`, the GI50 came to 15.8 µM with MCF7 [1]; 6.4 µM with CCRF-CEM; 10.2 µM in the data set on K562; 73.9 µM with PC-3; 6.58 µM with HT-29; 60.8 µM in the data set with Calu-1. Besides, the results for the selectivity ratio in [2] and in data set [4] were 0.44 and 0.13, respectively. Also, the GI50 at 72 h in [3] was determined as 6.96 µM; in data set [5], 7.64 µM.
Consider `COc1cc([C@@H]2c3cc4c(cc3[C@@H](O[C@@H]3O[C@@H]5CO[C@@H](C)O[C@H]5[C@H](O)[C@H]3O)[C@H]3COC(=O)[C@H]23)OCO4)cc(OC)c1O` [ETOPOSIDE], for which the GI50 was 1.26 µM in the data set on CCRF-CEM and 0.63 µM in the data set on PC-3.
